Assay results from ChEMBL document CHEMBL1156130, “(1-(4-(Naphthalen-2-yl)pyrimidin-2-yl)piperidin-4-yl)methanamine: a wingless beta-catenin agonist that increases bone formation rate” (J Med Chem, 2009).
In brackets after ≈: the same amount, converted by molar mass. Activity calls are given as the source filed them. No cut-off for these calls is given here.

What was measured:
[1] = Solubility at pH 7.4; assay type: physicochemical; conditions: buffer
[2] = molecular target: Glycogen synthase kinase-3 beta (Homo sapiens, UniProt P49841); assay: Inhibition of GSK3-beta
Glycogen synthase kinase-3 beta, sequence (P49841 whole entry): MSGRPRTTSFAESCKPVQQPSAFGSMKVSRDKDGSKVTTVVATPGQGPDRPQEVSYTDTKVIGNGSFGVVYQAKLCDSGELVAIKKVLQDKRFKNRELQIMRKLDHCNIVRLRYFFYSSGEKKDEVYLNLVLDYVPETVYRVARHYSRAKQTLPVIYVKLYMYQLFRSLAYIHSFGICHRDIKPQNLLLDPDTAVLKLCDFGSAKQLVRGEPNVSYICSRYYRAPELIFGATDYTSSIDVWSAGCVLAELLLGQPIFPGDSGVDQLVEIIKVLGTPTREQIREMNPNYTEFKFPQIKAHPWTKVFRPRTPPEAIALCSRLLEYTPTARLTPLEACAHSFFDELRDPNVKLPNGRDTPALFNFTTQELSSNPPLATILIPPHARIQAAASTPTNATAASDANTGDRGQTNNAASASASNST

[3] = AUC (0 to infinity) in ovariectomized rat at 10 mg/kg, po; assay type: ADME, organism-based; set-up: time infinity, dose 10 mg/kg, route oral; conditions: female, plasma
In short: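 Single oral dose in ovariectomized rats, vehicle 2% MC/0.5% Tween-80. Plasma drug concentration followed over time; AUC0-∞ taken from the plasma concentration-time curve.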

Mus musculus [4] = species on record: Mus musculus; assay: Increase in trabecular bone formation rate in Dkk1 knockout mouse measured after 7 days; assay type: functional, organism-based; conditions: Trabecula
[5] = AUC (0 to infinity) in ovariectomized rat at 2 mg/kg, iv; assay type: ADME, organism-based; set-up: time infinity, dose 2 mg/kg, route intravenous; conditions: female, plasma
In short: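 Single intravenous dose in ovariectomized rats, vehicle DMSO. Plasma drug concentration followed over time; AUC0-∞ taken from the plasma concentration-time curve.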

[6] = Half life in ovariectomized rat plasma at 10 mg/kg, po; assay type: ADME, organism-based; set-up: dose 10 mg/kg, route oral; conditions: female
In short: (§1)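 Single oral dose given to ovariectomized rats at 10 mg/kg in 2% MC/0.5% T80 vehicle. Plasma drug concentration was followed over time, and PK parameters were derived from the concentration-time curve.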

[7] = Volume of distribution at steady state in ovariectomized rat at 2 mg/kg, iv; assay type: ADME, organism-based; set-up: dose 2 mg/kg, route intravenous; conditions: female, in vivo, read-out: Vdss
In short: (§2)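 Ovariectomized rats received a single intravenous dose of 2.0 mg/kg in DMSO vehicle. Plasma drug concentration-time curves gave the PK parameters.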

Mus musculus [8] = species on record: Mus musculus; assay: Increase in trabecular bone formation rate in wild type mouse measured after 7 days; assay type: functional, organism-based; conditions: Trabecula
[9] = Cmax in ovariectomized rat at 10 mg/kg, po; assay type: ADME, organism-based; set-up: dose 10 mg/kg, route oral; conditions: female, in vivo; in short: as §1
[10] = Metabolic stability in rat liver microsomes assessed as half life at 1 uM; assay type: ADME, Microsome
[11] = Oral bioavailability in ovariectomized rat at 10 mg/kg; assay type: ADME, organism-based; conditions: female, in vivo; in short: as §1
[12] = Half life in ovariectomized rat plasma at 2 mg/kg, iv; assay type: ADME, organism-based; set-up: dose 2 mg/kg, route intravenous; conditions: female; in short: as §2
[13] = Tmax in ovariectomized rat at 10 mg/kg, po; assay type: ADME, organism-based; set-up: dose 10 mg/kg, route oral; conditions: female, in vivo; in short: as §1
Rattus norvegicus [14] = assay: Increase in trabecular bone formation rate in ovariectomized rat measured at 0.3 mg/kg, po once daily after 28 days; assay type: functional, organism-based; set-up: dose 0.3 mg/kg; conditions: Trabecula
In short: (§3)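 Ovariectomized rats dosed orally once daily for 28 days at four dose levels; vehicle 0.5% methylcellulose/2% Tween-80. Trabecular bone formation rate in the tibia determined at end of in-life phase. Positive control hPTH given sc.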

[15] = Membrane permeability by PAMPA; assay type: ADME; conditions: read-out: permeability
[16] = Plasma clearance in ovariectomized rat at 2 mg/kg, iv; assay type: ADME, organism-based; set-up: dose 2 mg/kg, route intravenous; conditions: female; in short: as §2
Rattus norvegicus [17] = assay: Increase in trabecular bone formation rate in once daily po dosed ovariectomized rat measured after 28 days; assay type: functional, organism-based; conditions: Trabecula; in short: as §3

Cc1ccc(-c2ccnc(N(C)c3ccc(S(N)(=O)=O)cc3)n2)s1
solubility [1]: 15 µg/mL (≈ 41.6 µM)
IC50 [2]: 65 µM

NC1CCN(c2nccc(-c3ccc4ccccc4c3)n2)CC1
solubility [1]: > 100 µg/mL
IC50 [2]: > 50 µM

NCC1CCN(c2nccc(-c3ccc4ccccc4c3)n2)CC1
solubility [1]: 65 µg/mL (≈ 204 µM)
AUC(0-inf) [3]: 3990 ng·h/mL
Activity (Mus musculus [4]): inactive
AUC(0-inf) [5]: 1030 ng·h/mL
half-life [6]: 5.6 h
Vd [7]: 22 L/kg
Activity (Mus musculus [8]): Active
Cmax [9]: 277 ng/mL
half-life at 1 µM [10]: > 0.5 h
IC50 [2]: > 100 µM
bioavailability [11]: 78%
half-life [12]: 8.2 h
Tmax [13]: 4.7 h
Activity (Rattus norvegicus [14]): Active
Papp [15]: 5.9 ×10⁻⁶ cm/s
clearance [16]: 32 mL/min/kg
Activity (Rattus norvegicus [17]): Dose-dependent effect

CC(=O)NCC1CCN(c2nccc(-c3ccc4ccccc4c3)n2)CC1
solubility [1]: 1 µg/mL (≈ 2.77 µM)
IC50 [2]: > 10 µM

NS(=O)(=O)c1ccc(Nc2nccc(-c3ccc4ccccc4c3)n2)cc1
solubility [1]: < 0.1 µg/mL
IC50 [2]: 0.31 µM

Cc1ccc(-c2ccnc(Nc3ccc(S(N)(=O)=O)cc3)n2)s1
solubility [1]: 8 µg/mL (≈ 23.1 µM)
IC50 [2]: 0.2 µM
